# ChEMBL document CHEMBL1137710, “Synthesis and in vitro antitumor activity of new quinoxaline derivatives” (2009)
# Columns and labels:
# Assay type in all cases: functional
# [1] = Growth inhibition of human […] cells after 48 hrs by sulforhodamine B assay
# Method in brief: (§1)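 NCI 60-human-tumor-cell-line panel, with compounds tested over a 5-log dose range. Values are taken from dose-response curves as log10 molar concentrations: GI50 is 50% net growth inhibition, TGI is total growth inhibition, and LC50 is 50% net cell death.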
# SNB-19 = assay: Growth inhibition of human SNB19 cells after 48 hrs by sulforhodamine B assay; settings: SNB-19, 48 h
# Method in brief: (§2)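 Run in the NCI 60-human-tumour-cell-line panel, tested over a 5-log dose range. Dose–response curves gave three values per cell line, each as a log10 molar concentration: GI50 (50% inhibition of net cell growth), TGI (total inhibition of net growth) and LC50 (50% net cell death). The mean graph midpoint is the arithmetic mean over all lines, with insensitive lines entered at the highest concentration tested.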
# MDA-MB-435 = assay: Growth inhibition of human MDA-MB-435 cells after 48 hrs by sulforhodamine B assay; settings: MDA-MB-435, 48 h; method in brief: as §1
# COLO 205 = assay: Growth inhibition of human COLO205 cells after 48 hrs by sulforhodamine B assay; settings: COLO 205, 48 h; method in brief: as §1
# MCF7 = assay: Anticancer activity against human MCF7 cells assessed as cell growth at 100 uM after 48 hrs by sulforhodamine B assay; settings: MCF7, 48 h, read-out: Activity
# NCI-H522 = assay: Growth inhibition of human NCI-H522 cells after 48 hrs by sulforhodamine B assay; settings: NCI-H522, 48 h; method in brief: as §1
# SF-268 [2] = assay: Anticancer activity against human SF268 cells assessed as cell growth at 100 uM after 48 hrs by sulforhodamine B assay; settings: SF-268, 48 h, read-out: Activity
# RXF 393 = assay: Growth inhibition of human RXF393 cells after 48 hrs by sulforhodamine B assay; settings: RXF 393, 48 h; method in brief: as §1
# NCI/ADR-RES = assay: Growth inhibition of human NCI/ADR-RES cells after 48 hrs by sulforhodamine B assay; method in brief: as §1
# CAKI-1 = assay: Growth inhibition of human Caki1 cells after 48 hrs by sulforhodamine B assay; settings: CAKI-1, 48 h; method in brief: as §1
# HCT-116 = assay: Growth inhibition of human HCT116 cells after 48 hrs by sulforhodamine B assay; settings: HCT-116, 48 h; method in brief: as §1
# LOX IMVI = assay: Growth inhibition of human LOXIMVI cells after 48 hrs by sulforhodamine B assay; method in brief: as §1
# SK-MEL-28 = assay: Growth inhibition of human SK-MEL-28 cells after 48 hrs by sulforhodamine B assay; settings: SK-MEL-28, 48 h; method in brief: as §1
# SF-295 = assay: Growth inhibition of human SF295 cells after 48 hrs by sulforhodamine B assay; settings: SF-295, 48 h; method in brief: as §1
# MDA-MB-231 = assay: Growth inhibition of human MDA-MB-231 cells after 48 hrs by sulforhodamine B assay; settings: MDA-MB-231, 48 h; method in brief: as §1
# OVCAR-5 = assay: Growth inhibition of human OVCAR5 cells after 48 hrs by sulforhodamine B assay; settings: OVCAR-5, 48 h; method in brief: as §1
# 786-0 = assay: Growth inhibition of human 786-0 cells after 48 hrs by sulforhodamine B assay; settings: 786-0, 48 h; method in brief: as §1
# [3] = Growth inhibition of human Hs 578T cells after 48 hrs by sulforhodamine B assay; method in brief: as §1
# M14 = assay: Growth inhibition of human M14 cells after 48 hrs by sulforhodamine B assay; settings: M14, 48 h; method in brief: as §1
# SK-MEL-2 = assay: Growth inhibition of human SK-MEL-2 cells after 48 hrs by sulforhodamine B assay; settings: SK-MEL-2, 48 h; method in brief: as §1
# OVCAR-4 = assay: Growth inhibition of human OVCAR4 cells after 48 hrs by sulforhodamine B assay; settings: OVCAR-4, 48 h; method in brief: as §1
# UACC-62 = assay: Growth inhibition of human UACC62 cells after 48 hrs by sulforhodamine B assay; settings: UACC-62, 48 h; method in brief: as §2
# SW-620 = assay: Growth inhibition of human SW620 cells after 48 hrs by sulforhodamine B assay; settings: SW-620, 48 h; method in brief: as §2
# NCI-H322M = assay: Growth inhibition of human NCI-H322M cells after 48 hrs by sulforhodamine B assay; method in brief: as §1
# SK-MEL-5 = assay: Growth inhibition of human SK-MEL-5 cells after 48 hrs by sulforhodamine B assay; settings: SK-MEL-5, 48 h; method in brief: as §1
# K562 = assay: Growth inhibition of human K562 cells after 48 hrs by sulforhodamine B assay; settings: K562, 48 h; method in brief: as §1
# NCI-H23 = assay: Growth inhibition of human NCI-H23 cells after 48 hrs by sulforhodamine B assay; settings: NCI-H23, 48 h; method in brief: as §1
# SF-268 [4] = assay: Growth inhibition of human SF268 cells after 48 hrs by sulforhodamine B assay; settings: SF-268, 48 h; method in brief: as §1
# U-251 = assay: Growth inhibition of human U251 cells after 48 hrs by sulforhodamine B assay; settings: U-251, 48 h; method in brief: as §2
# OVCAR-3 = assay: Growth inhibition of human OVCAR-3 cells after 48 hrs by sulforhodamine B assay; settings: OVCAR-3, 48 h; method in brief: as §1
# [5] = read-out: pLC50 (the source's name) (converted)
compound,measurement,setting,value
Nc1cc(N)c2nc(-c3ccccc3)c(NCc3ccc(Cl)c(Cl)c3)nc2c1,GI50,[1],1.66 µM
same,LC50,[1],8.32 µM
same,TGI,[1]; read-out: pTGI (converted),3.72 µM
same,GI50,SNB-19,22.4 µM
same,LC50,SNB-19,> 100 µM
same,TGI,SNB-19; read-out: pTGI (converted),51.3 µM
same,GI50,MDA-MB-435,2.75 µM
same,CC50,MDA-MB-435; [5],52.5 µM
same,TGI,MDA-MB-435; read-out: pTGI (converted),7.59 µM
same,GI50,COLO 205,17 µM
same,LC50 (50% net cell kill),COLO 205,66.1 µM
same,TGI,COLO 205; read-out: pTGI (converted),33.9 µM
same,growth at 100 µM,MCF7,0%
same,GI50,NCI-H522,2.04 µM
same,LC50,NCI-H522,22.4 µM
same,TGI,NCI-H522; read-out: pTGI (converted),4.9 µM
same,growth at 100 µM,SF-268 [2],0%
same,GI50,RXF 393,3.09 µM
same,CC50,RXF 393; [5],> 100 µM
same,TGI,RXF 393; read-out: pTGI (converted),17 µM
same,GI50,NCI/ADR-RES,17.4 µM
same,CC50,NCI/ADR-RES; [5],> 100 µM
same,TGI,NCI/ADR-RES; read-out: pTGI (converted),45.7 µM
same,GI50,CAKI-1,13.2 µM
same,CC50,CAKI-1; [5],> 100 µM
same,TGI,CAKI-1; read-out: pTGI (converted),52.5 µM
same,GI50,HCT-116,11.5 µM
same,LC50 (concentration causing 50% net cell death),HCT-116,50.1 µM
same,TGI,HCT-116; read-out: pTGI (converted),24 µM
same,GI50,LOX IMVI,2.14 µM
same,GI50,SK-MEL-28,18.6 µM
same,CC50,SK-MEL-28; [5],93.3 µM
same,TGI,SK-MEL-28; read-out: pTGI (converted),41.7 µM
same,GI50,SF-295,15.5 µM
same,LC50 (50% net cell kill),SF-295,89.1 µM
same,TGI,SF-295; read-out: pTGI (converted),37.2 µM
same,GI50,MDA-MB-231,1.58 µM
same,CC50,MDA-MB-231; [5],> 100 µM
same,TGI,MDA-MB-231; read-out: pTGI (converted),4.47 µM
same,GI50,OVCAR-5,24 µM
same,CC50,OVCAR-5; [5],69.2 µM
same,TGI,OVCAR-5; read-out: pTGI (converted),40.7 µM
same,GI50,786-0,13.2 µM
same,CC50,786-0; [5],70.8 µM
same,TGI,786-0; read-out: pTGI (converted),30.2 µM
same,GI50,[3],5.89 µM
same,CC50,[3]; [5],> 100 µM
same,TGI,[3]; read-out: pTGI (converted),46.8 µM
same,GI50,M14,15.8 µM
same,CC50,M14; [5],75.9 µM
same,TGI,M14; read-out: pTGI (converted),34.7 µM
same,GI50,SK-MEL-2,1.91 µM
same,CC50,SK-MEL-2; [5],9.55 µM
same,TGI,SK-MEL-2; read-out: pTGI (converted),4.27 µM
same,GI50,OVCAR-4,11.7 µM
same,CC50,OVCAR-4; [5],> 100 µM
same,TGI,OVCAR-4; read-out: pTGI (converted),> 100 µM
same,GI50,UACC-62,14.1 µM
same,CC50,UACC-62; [5],67.6 µM
same,TGI,UACC-62; read-out: pTGI (converted),30.9 µM
same,GI50,SW-620,3.24 µM
same,CC50,SW-620; [5],> 100 µM
same,TGI,SW-620; read-out: pTGI (converted),9.77 µM
same,GI50,NCI-H322M,13.5 µM
same,LC50,NCI-H322M,69.2 µM
same,TGI,NCI-H322M; read-out: pTGI (converted),30.2 µM
same,GI50,SK-MEL-5,3.47 µM
same,CC50,SK-MEL-5; [5],34.7 µM
same,TGI,SK-MEL-5; read-out: pTGI (converted),10.7 µM
same,GI50,K562,3.09 µM
same,LC50,K562,> 100 µM
same,TGI,K562; read-out: pTGI (converted),17.8 µM
same,GI50,NCI-H23,14.1 µM
same,LC50 (50% net cell kill concentration),NCI-H23,55 µM
same,TGI,NCI-H23; read-out: pTGI (converted),27.5 µM
same,GI50,SF-268 [4],20 µM
same,LC50,SF-268 [4],> 100 µM
same,TGI,SF-268 [4]; read-out: pTGI (converted),55 µM
same,GI50,U-251,2.09 µM
same,LC50 (50% net cell kill),U-251,> 100 µM
same,GI50,OVCAR-3,2.63 µM
same,CC50,OVCAR-3; [5],31.6 µM
same,TGI,OVCAR-3; read-out: pTGI (converted),6.92 µM
